From PubChem
PPC-1+TRAIL kill – compounds killing PPC-1 cancer cells with TRAIL present, primary screen, TRAIL potentiator project, ATPLite luminescence, uHTS; PPC-1 cells + TRAIL, ATPLite viability luminescence; cell killing (% activity), % at 4 µM or 5 µM; 220,000 compounds, 0.41% hits; AID 1443, 2008;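 active = cell killing above 50% in the first pass at 4 µM, then a duplicate retest at 5 µM averaging 50% or more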;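 note: plate controls were cells with TRAIL plus DMSO for no effect and medium-only wells lacking cells for full effect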
FLuc inhib CS – firefly luciferase enzyme inhibitors, primary screen, artefact control for luciferase-based inhibitor screens, biochemical, luminescence, ATPLite; Luciferin 4-monooxygenase (Photinus pyralis), P08659; 10 min; inhibition, % at 10 µM; 200,000 compounds, 1.5% hits;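 active = inhibition above about 50% when tested at 10 µM, limit read from the data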
Target sequence (P08659 whole entry, looked up): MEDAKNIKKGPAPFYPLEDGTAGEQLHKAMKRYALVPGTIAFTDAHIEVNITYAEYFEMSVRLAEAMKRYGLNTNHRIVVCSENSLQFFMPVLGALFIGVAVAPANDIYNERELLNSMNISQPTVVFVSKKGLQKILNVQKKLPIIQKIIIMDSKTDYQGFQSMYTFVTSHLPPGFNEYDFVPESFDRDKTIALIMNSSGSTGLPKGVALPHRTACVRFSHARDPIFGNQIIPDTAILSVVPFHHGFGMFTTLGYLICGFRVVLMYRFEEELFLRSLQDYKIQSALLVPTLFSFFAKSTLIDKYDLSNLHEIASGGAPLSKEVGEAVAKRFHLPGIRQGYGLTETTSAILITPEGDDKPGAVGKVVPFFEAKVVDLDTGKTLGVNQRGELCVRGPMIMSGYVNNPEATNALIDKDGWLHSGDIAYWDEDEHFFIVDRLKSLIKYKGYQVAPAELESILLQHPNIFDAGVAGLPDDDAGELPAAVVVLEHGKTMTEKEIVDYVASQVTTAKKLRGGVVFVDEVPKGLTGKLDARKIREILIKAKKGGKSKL
HSP90 refold inh – HSP90 inhibitors, primary screen, cell lysate, luminescence; Heat shock protein HSP 90 (rabbit reticulocyte lysate; luciferase refolding); Rabbit reticulocyte lysate, luciferase refolding luminescence, 3 h; inhibition, % at 5.6 µM; 290,000 compounds, 0.91% hits; AID 1789, 2009;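 active = inhibition above the screen-wide mean plus 3 SD, computed separately per campaign, cut at about 16% in these data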;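 note: 0% = DMSO wells and 100% = 60 µM geldanamycin wells; inhibitors lower the luminescence because luciferase stays unfolded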
TRAIL sens C8 – viability loss with TRAIL in NB7+C8 cells, primary screen, TRAIL sensitizer project, cell-based, ATPlite luminescence. inhibition (viability loss, TRAIL sensitization), % at 10 µM. 360,000 compounds, 1% hits. AID 624354, 2012;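 active = compounds causing at least 50% loss of cell viability in the single-dose screen, relative to plate controls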
FLuc act counter – FLuc activators, initial screening, artefact control for FLuc-dependent activation tests, biochemical, ATPlite luminescence; Luciferin 4-monooxygenase (Photinus pyralis), P08659; ATPlite luciferase biochemical, 10 min; 0 = ATP-free wells, 1 = DMSO control; activation factor at 10 µM; 200,000 tested, under 10 active;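 active = luciferase activation factor, scaled between plate controls, of at least 2 with compound at 10 µM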
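System: Luciferase/luciferin detection reagent, cell-free biochemical luciferase assay | Medium: PBS buffer for ATP | Dosing: Test compounds dosed from 2 mM stocks in 100% DMSO | Timing: 10 min at ambient temperature | Signal: Luminescence measurement of luciferase light output | Evaluation: Luciferase activation, seen as luminescence increase over controls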
* marks the source's active call; other numbers are inactive results; · = not tested or not shown; ! = a repeat was not active. Only some compounds are listed: those with a hit (about 2% of all), similar ones and a draw of the others.

SMILES	PPC-1+TRAIL kill	FLuc inhib CS	HSP90 refold inh	TRAIL sens C8	FLuc act counter
CCC(=O)c1ccc(/C=C/c2nc3ccccc3n2C)o1	7.5	78.9*	8.8	50.6*	0.2
CC1=C(C(=O)N(C)C)CC(CC(=O)NCc2cccc3ccccc23)C(=O)N1CCCN1CCCC1=O (stereo not drawn)	·	·	·	-4.4	·
N/C(=N\OC(=O)c1ccc(Br)cc1)c1ccccc1	1.6	94.8*	-2.6	84.3*	0.1
CN(C)/C=C1\Oc2ccc3ccccc3c2C1=O	-1.5	8.4	1.9	2.5	0.9
Nc1nc(-c2nc3ccccc3[nH]2)cs1	-16.3	63.3*	2.9	36.0	0.4
COc1ccc(S(=O)(=O)N2C[C@H]3CON(C)[C@H]3C[C@H]2c2ccc(-c3cc4ccccc4o3)cc2)cc1	·	·	·	41.7	·
CN1/C(=C/C(=O)c2nc(S(C)(=O)=O)ncc2Cl)C(C)(C)c2ccccc21	-5.2	-2.6	1.2	66.7*	1
O=C(Nc1ccc(OC(F)F)cc1)Nc1cccc(C(F)(F)F)c1	17.3	4.3	-4.5	59.6*	1
O=C(O)C1C2CCC1C(O)C2 (stereo not drawn)	·	·	·	7.9	·
O=C(OCn1ncc(Cl)c(Cl)c1=O)c1ccc(C(F)(F)F)cc1	10.8	-4.9	-1.2	78.4*	1
COc1ccc(/C(N)=N/OC(=O)c2c(-c3ccccc3Cl)noc2C)cc1OC	·	·	0.8	93.2*	·
CC1CC(C)(C)Nc2ccc(OC(=O)c3ccco3)cc21 (stereo not drawn)	11.6	60.4*	5.8	34.1	0.4
Cc1ccc(NC(=O)COc2ccc(N(C)C(=O)C(C)(C)C)cc2)cc1S(=O)(=O)N1CCCCC1	·	·	·	18.4	·
C#CCn1c(=NC(=O)c2ccc(S(=O)(=O)N3CCc4ccccc4C3)cc2)sc2cc(S(N)(=O)=O)ccc21	61.0*	-3.5	1.0	23.2	1
Oc1cccc(/C=N/Nc2cccc3cccnc23)c1	33.0	80.9*	-1.7	54.2*	0.2
COc1ccc(Nc2nc(-c3ccccc3)nc3ccccc23)cc1	·	·	-3.2	6.7	·
C(=Cc1nc2ccccc2o1)c1ccc2c(c1)OCO2	·	·	·	79.6*	·
CC(C)Cn1c(/C=C/c2ccccc2)nc2ccccc21	4.2	58.4*	3.5	46.4	0.4
NC(=O)NC(CC(=O)NNC(=O)c1ccccn1)c1ccccc1Cl (stereo not drawn)	·	·	·	-3.1	·
COc1ccc(Cn2c(=O)[nH]c3cc(C(=O)N4CCN(c5ccc(C(C)=O)cc5)CC4)ccc3c2=O)cc1	·	·	4.5	20.3	·
CCc1nc(SCc2cc(=O)[nH]c3ccccc23)c2c(C)c(C)sc2n1	·	·	·	-3.8	·
Brc1nc(-c2ccccc2)nc(-c2ccccc2)c1Br	·	·	·	93.9*	·
COc1cccc2oc3cc(C#Cc4ccccn4)ccc3c(=O)c12	·	·	-2.1	·	·
C=CCn1c(O)c2ccc(C(=O)N=NC(=O)COc3ccc(OC)cc3)cc2c1O	·	·	-0.5	-3.7	·
O=C1c2ccccc2CCCC12N=NCC2c1cccc2ccccc12 (stereo not drawn)	3.5	-4.4	-0.1	-5.5	1
SMILES	PPC-1+TRAIL kill	FLuc inhib CS	HSP90 refold inh	TRAIL sens C8	FLuc act counter
S=c1[nH]nc(-c2ccc3ccccc3n2)n1-c1cc(Cl)cc(Cl)c1	17.4	69.6*	0.9	-11.8	0.3
CCn1cc(NC(=O)CCl)c(C)n1	9.9	-10.4	4.6	·	1.1
CC(=O)Oc1ccc(/C=C2/Oc3ccccc3C2=O)cc1	12.0	·	3.6	-4.6	·
Cc1ccc(S(=O)(=O)NCc2ccccc2)cc1C(=O)NCC(=O)Nc1c(C)cccc1C	·	·	·	-21.0	·
CCCCOCCCNC(=O)C[C@@H]1C[C@@]2(C(=O)OC)CCCCC=C2N(Cc2ccccc2)C1=O	·	·	·	-13.2	·
N/C(=N\OC(=O)c1ccco1)c1ccccn1	13.0	55.1*	4.1	-0.8	0.4
CCOC(=O)C1(C)CCN1C(=O)c1cc(F)cc(F)c1 (stereo not drawn)	·	·	·	-5.3	·
NC(Cc1ccccc1)c1csc(NC(=O)Nc2ccccc2Oc2ccccc2)n1 (stereo not drawn)	·	·	·	74.6*	·
CCc1noc(C)c1C(=O)Nc1sc(C(=O)N(C)C)c(C)c1C#N	·	·	-3.3	-13.1	·
O=C1C2C(C(=O)N1CCN1CCN(Cc3ccc([N+](=O)[O-])cc3)CC1)[C@H]1C=C[C@@H]2C1 (stereo partly drawn)	-10.7	·	3.0	-8.6	·
CCOC(=O)C1CCN(c2ncnc3c2cnn3-c2ccc(Cl)cc2)CC1	24.8	1.1	1.7	35.3	1
Cc1cccc(NC(=O)/C=C/c2cccs2)n1	32.0	65.3*	15.8	41.6	0.3
O=C(/C=C/c1ccc([N+](=O)[O-])cc1)OCC(=O)N1c2ccccc2Sc2ccccc21	10.3	-3.5	-3.4	19.8	1
COc1ccc(C(=O)Nc2ccc3[nH]ccc3c2)cc1	·	·	·	92.5*	·
Cc1c(Cl)cccc1Nc1nc(N)nc(CSc2ncccn2)n1	-10.5	-3.8	-1.4	90.6*	1
Cc1ccc([C@H]2C[C@@H](n3cc(C4CC4)nn3)[C@H](O)CN2C(=O)C2CCCCC2)cc1	·	·	·	-5.6	·
O=C(NCc1ccccc1Br)c1cccc2c1C(=O)c1ccc(-c3ccc(OC(F)(F)F)cc3)cc1S2(=O)=O	·	·	·	53.9*	·
N/C(=N\OC(=O)c1ccc2c(c1)OCO2)c1cccc([N+](=O)[O-])c1	9.9	95.9*	-5.4	3.7	0
Nc1ccccc1SCCS(=O)(=O)c1ccc(Cl)cc1	·	·	-3.6	-5.9	·
CCCC(=O)Nc1ccc(NC(=O)c2ccccc2)nc1	41.4	·	13.6	31.1	·
Cc1ccc2sc(N(CCCN(C)C)C(=O)CCS(=O)(=O)c3ccccc3)nc2c1C	·	·	0.9	51.2*	·
c1ccc(CNc2cccnc2)cc1	·	·	·	-11.7	·
O=C(CN1C(=O)c2ccccc2S1(=O)=O)c1ccccc1	19.5	2.6	6.2	28.8	1
CNC[C@@H](Cc1ccccc1)NC[C@@H](CC1CCCCC1)NCCCc1ccccc1	·	·	1.4	96.2*	·
Cc1nn(CC(=O)Nc2ccc3c(c2)OCO3)c(C)c1Cl	·	·	-0.2	8.9	·
CCOC(=O)N1CCN(C(=O)CSc2ccc(-c3ccc(OC)cc3)nn2)CC1	32.5	57.9*	-1.0	20.1	0.4
O=C(Cc1cccs1)Nc1cccc(-c2nc3cc4ccccc4cc3[nH]2)c1	46.9	75.4*	3.1	73.5*	0.2
CC(C)c1noc2ncc(C(=O)c3cc(Cl)cc(Cl)c3O)cc12	-20.9	-5.9	2.9	-12.3	1.1
CC[C@H](C)C1OC(=O)[C@@H](C)[C@@H](CC)NC(=O)[C@H](C)N(C)C(=O)C(C)(C)C(=O)C(C)NC(=O)[C@H](Cc2ccc(OC)cc2)N(C)C(=O)[C@H](C(C)C)N(C)C(=O)CNC(=O)[C@H](CC(C)C)N(C)C(=O)CNC1=O (stereo partly drawn)	·	·	·	54.7*	·
COC(=O)c1cc(Br)ccc1NC(=O)CCNC(=O)c1ccco1	·	·	-2.5	6.6	·
